Data set [1] in a line: Kinetic solubility of the compound in pH 7.4 PBS incubated for 24 hrs by UPLC/MS analysis. The format is physicochemical. The note with it: buffer, pH 7.4, 24 h.
Data set [2] is described as follows: Metabolic stability in mouse liver microsomes assessed as half life preincubated with microsomes for 15 mins followed by NADPH addition and measured upto 60 mins by LC-MS/MS analysis. The format is ADME, Microsome. The note with it: time < 75 min. The essentials: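 Compound at 4.6 µM final preincubated 15 min at 37 °C with mouse liver microsomes in 0.1 M Tris-HCl pH 7.4, then NADPH, G6P, G6PDH and MgCl2 added; sampled at 0, 5, 15, 30, 60 min into cold acetonitrile with internal standard. LC-MS/MS with positive ESI; percent remaining versus t = 0; half-life from one-phase decay non-linear regression.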
For orientation: Liver microsomes are a subcellular fraction often used to study metabolism.

Data set [3] in a line: Metabolic stability in mouse plasma assessed as half life measured upto 120 mins by LC-MS/MS analysis. It counts as ADME, cell-free. The essentials:
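Compound at 2 µM final incubated at 37 °C for up to 2 h in mouse plasma with 5 % DMSO; sampled at 0, 5, 15, 30, 60, 120 min into cold acetonitrile with internal standard, centrifuged, supernatant diluted 1:1 with water and quantified by LC-MS/MS.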

In the next data set the test system is HEK293. Nature of the data set: Cytotoxicity against HEK293 cells assessed as inhibition of cell growth at 100 uM incubated for 24 to 48 hrs by MTT assay. The format is toxicity, cell-based. The note with it: human, hek293, 100 µM, time 24-48 hrs. The procedure, abridged: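 HEK-293 cells grown in DMEM with 2 mM L-glutamine, 10 % heat-inactivated FBS, 1 % penicillin/streptomycin, 37 °C, 5 % CO2; seeded 10,000 cells/well, treated 24 h after seeding for 24 or 48 h, vehicle DMSO 0.5 % final. MTT 0.5 mg/ml for 2 h, formazan dissolved in ethanol, absorbance 570 nm (ref 650 nm); 8 serial dilutions in triplicate, three independent experiments, mean ± SD.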
For orientation: Tetrazolium dyes change colour on reduction, which living cells bring about.

In data set [4] the target is Replicase polyprotein 1ab (Severe acute respiratory syndrome coronavirus 2, UniProt P0DTD1). Nature of the data set: (§1) Inhibition of SARS-CoV-2 RdRp using ATP substrate preincubated with compound for 30 mins followed by substrate addition and measured after 30 mins by Alphascreen microplate reader analysis. (Bead proximity is the source of the signal in Alpha formats.)

The next data set has as its system SARS-CoV-2. Nature of the data set: Antiviral activity against SARS-CoV-2 human/Czech Republic/951/2020 infected in African green monkey Vero cells pretreated […] followed by viral infection and measured after 48 hrs by viral titer reduction assay. The format is functional, organism-based. The note with it: Severe acute respiratory syndrome coronavirus 2, human/Czech Republic/951/2020, Vero.

Data set [5] concerns the target Replicase polyprotein 1ab (Severe acute respiratory syndrome coronavirus 2) (UniProt P0DTD1). The data set is described as §1. The note with it: time 60.0 min.

Active and inactive are the calls of the source. The calls are words filed in the database; no cut-off is given here. Bounds are passed on as bounds.

In data set [1], `O=c1cc(Cc2ccc(O)c(O)c2)oc2cccc(O)c12` came in with a Kinetic_solubility of 63 µM. Further, the half-life (usually the time in which the quantity being followed falls by half) in data set [2] is above 2 h; in data set [3], above 1 h.
On to `O=c1c(OCCCO)c(-c2ccc(O)c(O)c2)oc2cc(O)cc(O)c12`, for which the half-life is 1.5 h in data set [2] and 1 h in data set [3]. Also, in the data set on HEK293, the Activity entry is listed as “Non-Toxic”.
For `CCCCOc1c(-c2ccc(O)c(O)c2)oc2cc(O)cc(O)c2c1=O`, the Kinetic_solubility in data set [1] is 156 µM. Moreover, the figures for the half-life in data set [2] and in data set [3] were above 2 h and above 1 h, respectively. Besides, the Activity entry in the data set on HEK293 is given as “Non-Toxic”.
`Cc1c(-c2ccc(O)c(O)c2)oc2cc(O)cc(O)c2c1=O` gave a Kinetic_solubility in data set [1] of 32 µM.
Turning to `CCCCC(c1ccc(O)c(O)c1)c1cc(=O)c2c(O)cccc2o1` (stereo not drawn), in data set [4], the 50% inhibitory concentration (IC50) (usually the midpoint of a concentration-inhibition curve) was above 100 µM.
In the case of `CCCCc1c(-c2ccc(O)c(O)c2)oc2cc(O)cc(O)c2c1=O`, the concentration for half-maximal inhibition (IC50) in data set [4] was 6 µM. For the same compound, the Kinetic_solubility in data set [1] was below 1 µM.
`O=C(Oc1ccc(O)c(O)c1)c1cc(=O)c2c(O)cccc2o1`: the Kinetic_solubility in data set [1] is below 1 µM.
On the same count and under the same terms, next, `O=C(NCCNC(=S)Nc1ccc(O)c(O)c1)c1cc(=O)c2c(O)cccc2o1`: below 1 µM.
As for `O=c1cc(/C=C/c2ccc(O)c(O)c2)oc2cccc(O)c12`, the Kinetic_solubility in data set [1] is below 1 µM.
Consider `O=c1c(O)c(-c2ccc(O)c(O)c2)oc2cc(O)cc(O)c12` [QUERCETIN], for which the half-life in data set [2] is 0.117 h; in data set [3], above 1 h.
Regarding `CC(c1ccc(O)c(O)c1)c1cc(=O)c2c(O)cccc2o1` (stereo not drawn), the Kinetic_solubility in data set [1] stood at 165 µM. In addition, the half-life in data set [2] was above 2 h; in data set [3], above 1 h. The Activity entry in the data set on HEK293 is “Non-Toxic”.
As for `O=C(N[C@@H](Cc1ccc(O)cc1)C(=O)O)c1cc(-c2ccccc2)c(=O)n2c1sc1ccc(OC3CCCCC3)cc12`, the concentration giving a half-maximal response (EC50) (as a rule, the concentration that produces a half-maximal response) in the data set on SARS-CoV-2 turned out to be 0.65 µM.
With `O=c1cc(CCc2ccc(O)c(O)c2)oc2cccc(O)c12`, the Kinetic_solubility in data set [1] came to 67 µM. The half-life in data set [2] is above 2 h; in data set [3], above 1 h.
Consider `O=c1cc(C(CCCC(F)(F)F)c2ccc(O)c(O)c2)oc2cccc(O)c12` (stereo not drawn), for which the inhibition entry in data set [5] was “inactive”.
For the compound `O=c1c(OCCO)c(-c2ccc(O)c(O)c2)oc2cc(O)cc(O)c12`, the Kinetic_solubility in data set [1] is 167 µM. Besides, the half-life in data set [2] was above 2 h; in data set [3], above 1 h. Further, the Activity entry with HEK293 was “Non-Toxic”.
`CCCc1c(-c2ccc(O)c(O)c2)oc2cc(O)cc(O)c2c1=O` yielded a Kinetic_solubility in data set [1] of 13 µM.
On to `O=C(Nc1ccc(O)c(O)c1)c1cc(=O)c2c(O)cccc2o1`, for which, in data set [1], the Kinetic_solubility is 65 µM. The values for the half-life in data set [2] and in data set [3] were 1.38 h and 1 h, respectively.
In the case of `O=c1cc(-c2ccc(O)c(O)c2)oc2cc(O)cc(O)c12` [LUTEOLIN], the half-life in data set [2] was above 2 h; in data set [3], above 1 h.
